Measured values taken from ChEMBL document CHEMBL4325893, “Synthesis and antibacterial profiles of targeted triclosan derivatives” (2019).
Values after ≈ are worked out from the molar mass of the structure shown.

Legend:
Staphylococcus aureus [1] = test: Antibacterial activity against Staphylococcus aureus ATCC 9144 after 18 hrs; format: functional; conditions: ATCC 9144, 18 h
Summary of the method: (§1)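 Broth microdilution in Nutrient Broth No. 2; stocks in ethanol diluted to 0.01–128 µg/ml (triclosan) or 0.25–256 µg/ml (glycosides). Overnight 37 °C NB2 cultures diluted 1 in 10^4 in saline and added to the dilutions. Incubation at 37 °C with agitation, OD read every 15 min; MIC is the lowest concentration preventing any OD rise after 18 h.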

Escherichia coli [2] = test: Antibacterial activity against Escherichia coli ATCC 8739 after 18 hrs; format: functional; conditions: ATCC 8739, 18 h; summary of the method: as §1
Escherichia coli [3] = test: Antibacterial activity against Escherichia coli NCTC 13216 after 18 hrs; format: functional; conditions: NCTC 13216, 18 h; summary of the method: as §1
[4] = Antibacterial activity against Salmonella enterica subspecies enterica serotype Virchow NCTC 5742 after 18 hrs; format: functional, Salmonella enterica subsp. enterica serovar Virchow; conditions: NCTC 5742, 18 h; summary of the method: as §1
[5] = Antibacterial activity against Salmonella enterica subspecies enterica serotype Dublin OCC 627 after 18 hrs; format: functional, Salmonella enterica subsp. enterica serovar Dublin; conditions: OCC 627, 18 h; summary of the method: as §1
[6] = Antibacterial activity against Salmonella enterica subspecies enterica serotype Indiana OCC 597 after 18 hrs; format: functional, Salmonella enterica subsp. enterica serovar Indiana; conditions: OCC 597, 18 h; summary of the method: as §1
Enterococcus faecium = test: Antibacterial activity against Enterococcus faecium ATCC 19434 after 18 hrs; format: functional; conditions: ATCC 19434, 18 h; summary of the method: as §1
Staphylococcus aureus [7] = test: Antibacterial activity against Staphylococcus aureus NCTC 13758 after 18 hrs; format: functional; conditions: NCTC 13758, 18 h; summary of the method: as §1
Klebsiella pneumoniae = test: Antibacterial activity against Klebsiella pneumoniae ATCC 10031 after 18 hrs; format: functional; conditions: ATCC 10031, 18 h; summary of the method: as §1
Staphylococcus aureus [8] = test: Antibacterial activity against Staphylococcus aureus ATCC 6538P after 18 hrs; format: functional; summary of the method: as §1
[9] = Antibacterial activity against Salmonella enterica subspecies enterica serotype Infantis OCC 2133 after 18 hrs; format: functional, Salmonella enterica subsp. enterica serovar Infantis; conditions: OCC 2133, 18 h; summary of the method: as §1
[10] = tested on: Staphylococcus saprophyticus; test: Antibacterial activity against Staphylococcus saprophyticus ATCC 15305 after 18 hrs; format: functional; conditions: ATCC 15305, 18 h
Summary of the method: (§2)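 Broth microdilution in Nutrient Broth No. 2. Ethanol stocks were diluted in broth to 0.01–128 µg/ml for triclosan and 0.25–256 µg/ml for glycosides. Overnight 37°C NB2 cultures were diluted 1 in 10^4 in saline and added to the wells. Plates were incubated at 37°C with OD read every 15 min after agitation. MIC was the lowest concentration giving no OD increase at 18 h.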

[11] = tested on: Staphylococcus haemolyticus; test: Antibacterial activity against Staphylococcus haemolyticus OCC 2223 after 18 hrs; format: functional; conditions: OCC 2223, 18 h; summary of the method: as §2
Serratia marcescens = test: Antibacterial activity against Serratia marcescens OCC 217 after 18 hrs; format: functional; conditions: OCC 217, 18 h; summary of the method: as §1
[12] = Antibacterial activity against Salmonella enterica subspecies enterica serotype Pullorum OCC 273 after 18 hrs; format: functional, Salmonella enterica subsp. enterica serovar Pullorum; conditions: OCC 273, 18 h; summary of the method: as §1
Escherichia coli [13] = test: Antibacterial activity against Escherichia coli ATCC 11775 after 18 hrs; format: functional; summary of the method: as §1
[14] = Antibacterial activity against Enterobacter cloacae ATCC 13047 after 18 hrs; format: functional, Enterobacter cloacae subsp. cloacae; conditions: ATCC 13047, 18 h; summary of the method: as §1
Proteus mirabilis = test: Antibacterial activity against Proteus mirabilis ATCC 12453 after 18 hrs; format: functional; conditions: ATCC 12453, 18 h; summary of the method: as §1
Staphylococcus aureus [15] = test: Antibacterial activity against Staphylococcus aureus OCC 104 after 18 hrs; format: functional; conditions: OCC 104, 18 h; summary of the method: as §1
[16] = Antibacterial activity against Salmonella enterica subspecies enterica serotype Poona NCTC 4840 after 18 hrs; format: functional, Salmonella enterica subsp. enterica serovar Poona; conditions: NCTC 4840, 18 h; summary of the method: as §1
Aeromonas hydrophila = test: Antibacterial activity against Aeromonas hydrophila OCC 778 after 18 hrs; format: functional; conditions: OCC 778, 18 h; summary of the method: as §1
Escherichia coli [17] = test: Antibacterial activity against Escherichia coli ATCC 25922 after 18 hrs; format: functional; conditions: ATCC 25922, 18 h; summary of the method: as §1
Escherichia coli [18] = test: Antibacterial activity against Escherichia coli ATCC 35218 after 18 hrs; format: functional; conditions: ATCC 35218, 18 h; summary of the method: as §1
Staphylococcus aureus [19] = test: Antibacterial activity against Staphylococcus aureus OCC 106 after 18 hrs; format: functional; conditions: OCC 106, 18 h; summary of the method: as §1
Salmonella typhimurium = test: Antibacterial activity against Salmonella enterica subspecies enterica serotype typhimurium ATCC 14028 after 18 hrs; format: functional, Salmonella enterica subsp. enterica serovar Typhimurium; conditions: ATCC 14028, 18 h; summary of the method: as §1
Streptococcus viridans = test: Antibacterial activity against Streptococcus viridans OCC 234 after 18 hrs; format: functional; conditions: OCC 234, 18 h; summary of the method: as §2
Citrobacter freundii = test: Antibacterial activity against Citrobacter freundii 8090 after 18 hrs; format: functional; conditions: Citrobacter freundii, 8090, 18 h; summary of the method: as §1
Klebsiella aerogenes = test: Antibacterial activity against Enterobacter aerogenes ATCC 13048 after 18 hrs; format: functional; conditions: ATCC 13048, 18 h; summary of the method: as §1

MIC (Staphylococcus aureus [1]): 0.5 µg/mL (≈ 1.19 µM) | MIC (Escherichia coli [2]): 0.5 to 4 µg/mL (≈ 1.19 to 9.49 µM) | MIC (Escherichia coli [3]): 0.5 to 4 µg/mL (≈ 1.19 to 9.49 µM) | MIC [4]: 2 to 8 µg/mL (≈ 4.74 to 19 µM) | MIC [5]: 2 to 8 µg/mL (≈ 4.74 to 19 µM) | MIC [6]: 2 to 8 µg/mL (≈ 4.74 to 19 µM) | MIC (Enterococcus faecium): 256 µg/mL (≈ 607 µM) | MIC (Staphylococcus aureus [7]): 0.5 µg/mL (≈ 1.19 µM) | MIC (Klebsiella pneumoniae): 0.5 µg/mL (≈ 1.19 µM) | MIC (Staphylococcus aureus [8]): 0.5 µg/mL (≈ 1.19 µM) | MIC [9]: 2 to 8 µg/mL (≈ 4.74 to 19 µM) | MIC [10]: 8 µg/mL (≈ 19 µM) | MIC (Serratia marcescens): > 256 µg/mL | MIC [12]: 2 to 8 µg/mL (≈ 4.74 to 19 µM) | MIC (Escherichia coli [13]): 0.5 to 4 µg/mL (≈ 1.19 to 9.49 µM) | MIC [14]: 0.5 µg/mL (≈ 1.19 µM) | MIC (Proteus mirabilis): 4 µg/mL (≈ 9.49 µM) | MIC (Staphylococcus aureus [15]): 0.5 µg/mL (≈ 1.19 µM) | MIC [16]: 2 to 8 µg/mL (≈ 4.74 to 19 µM) | MIC (Aeromonas hydrophila): 128 µg/mL (≈ 304 µM) | MIC (Escherichia coli [17]): 0.5 to 4 µg/mL (≈ 1.19 to 9.49 µM) | MIC (Escherichia coli [18]): 0.5 to 4 µg/mL (≈ 1.19 to 9.49 µM) | MIC (Staphylococcus aureus [19]): 0.5 µg/mL (≈ 1.19 µM) | MIC (Salmonella typhimurium): 2 to 8 µg/mL (≈ 4.74 to 19 µM) | MIC (Streptococcus viridans): 128 µg/mL (≈ 304 µM) | MIC (Citrobacter freundii): 8 µg/mL (≈ 19 µM) | MIC (Klebsiella aerogenes): 8 µg/mL (≈ 19 µM)
Compound: O[C@@H]1[C@@H](Oc2cc(Cl)ccc2Oc2ccc(Cl)cc2Cl)OC[C@@H](O)[C@H]1O
MIC [11]: 0.5 µg/mL (≈ 1.19 µM)
